Experimental data reported in ChEMBL document CHEMBL1821621, “Isolation and biological evaluation of jatrophane diterpenoids from Euphorbia dendroides” (J Nat Prod, 2011).

How the values were obtained:
[1] = tested on: NCI-H460; test: Anticancer activity against human NCI-H460 cells after 72 hrs by SRB assay; type: functional, cell-based; details: NCI-H460, 72 h
Outline: (§1)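 Cells were seeded in 96-well plates and left overnight: NCI-H460 and DLD-1 at 2000 cells/well, U-87 MG and NCI-H460/R at 4000 cells/well. NCI-H460/R was selected from NCI-H460 and kept in 100 nM doxorubicin. Compound exposure lasted 72 h. Cellular protein was stained with sulforhodamine B, and IC50 was obtained by linear regression.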

[2] = tested on: NCI-H460; test: Anticancer activity against multidrug resistant human NCI-H460 cells after 72 hrs by SRB assay; type: functional, cell-based; details: NCI-H460, 72 h; outline: as §1
[3] = tested on: DLD-1; test: Anticancer activity against human DLD1 cells after 72 hrs by SRB assay; type: functional, cell-based; details: DLD-1, 72 h; outline: as §1
[4] = Anticancer activity against human U87MG cells after 72 hrs by SRB assay; type: functional, cell-based, U-87MG ATCC; details: U-87 MG; outline: as §1
[5] = target: T1, ATP-dependent translocase ABCB1 (Homo sapiens, UniProt P08183); test: Reversal of MDR1-mediated paclitaxel resistance in multidrug resistant human NCI-H460 cells assessed as Rho123 accumulation at 20 uM after 30 mins by FACScalibur flow cytometry relative to control; type: cell-based; details: nci-h460, 0.5 h
T1 sequence (P08183 whole entry): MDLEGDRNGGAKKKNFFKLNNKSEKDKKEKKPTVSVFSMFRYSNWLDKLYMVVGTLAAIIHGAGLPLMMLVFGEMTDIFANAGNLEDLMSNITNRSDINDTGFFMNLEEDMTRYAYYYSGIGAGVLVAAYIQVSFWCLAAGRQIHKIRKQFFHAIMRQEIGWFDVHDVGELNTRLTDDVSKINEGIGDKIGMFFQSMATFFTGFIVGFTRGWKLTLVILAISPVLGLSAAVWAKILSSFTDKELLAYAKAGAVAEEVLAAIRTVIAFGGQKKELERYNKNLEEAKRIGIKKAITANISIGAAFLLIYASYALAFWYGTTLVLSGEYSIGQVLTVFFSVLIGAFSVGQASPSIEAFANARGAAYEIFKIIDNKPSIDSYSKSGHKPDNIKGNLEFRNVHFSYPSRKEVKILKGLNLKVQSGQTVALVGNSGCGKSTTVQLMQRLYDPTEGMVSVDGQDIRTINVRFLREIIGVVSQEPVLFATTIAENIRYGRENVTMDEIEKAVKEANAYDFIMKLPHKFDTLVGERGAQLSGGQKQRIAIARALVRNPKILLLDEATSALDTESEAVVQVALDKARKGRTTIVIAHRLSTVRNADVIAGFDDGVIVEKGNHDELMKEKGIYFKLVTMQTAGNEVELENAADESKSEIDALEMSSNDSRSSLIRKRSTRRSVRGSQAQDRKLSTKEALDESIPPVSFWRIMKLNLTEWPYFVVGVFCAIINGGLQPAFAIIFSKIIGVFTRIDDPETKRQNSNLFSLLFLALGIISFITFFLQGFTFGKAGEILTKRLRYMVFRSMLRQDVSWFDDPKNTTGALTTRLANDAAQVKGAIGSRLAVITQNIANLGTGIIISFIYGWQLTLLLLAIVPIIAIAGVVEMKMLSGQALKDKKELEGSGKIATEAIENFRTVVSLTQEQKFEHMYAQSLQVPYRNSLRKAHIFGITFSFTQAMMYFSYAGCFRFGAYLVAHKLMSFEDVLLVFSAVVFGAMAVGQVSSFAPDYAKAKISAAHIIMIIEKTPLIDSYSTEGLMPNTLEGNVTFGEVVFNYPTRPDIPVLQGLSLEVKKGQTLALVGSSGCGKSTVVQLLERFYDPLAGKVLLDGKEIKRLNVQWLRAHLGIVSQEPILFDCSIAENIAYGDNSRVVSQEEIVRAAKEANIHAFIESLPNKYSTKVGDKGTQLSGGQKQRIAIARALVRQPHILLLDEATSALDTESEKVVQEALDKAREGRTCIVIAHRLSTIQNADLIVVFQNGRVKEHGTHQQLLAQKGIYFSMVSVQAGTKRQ
Outline: (§2)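 NCI-H460/R cells were grown to 80% confluence, trypsinized and resuspended in medium containing Rho123. They were treated with compound at 5 or 20 μM for 30 min at 37 °C in 5% CO2, and Rho123 fluorescence (FL2-H) was read by flow cytometry. FAR = FL2-H of treated MDR cells / FL2-H of untreated MDR control.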

[6] = target: T1, ATP-dependent translocase ABCB1; test: Reversal of MDR1-mediated paclitaxel resistance in human NCI-H460 cells assessed as ratio of compound IC50 to IC50 of paclitaxel at 2.5 uM after 72 hrs by SRB assay; type: cell-based; details: nci-h460, 72 h
Outline: (§3)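 Growth was read by SRB assay. Relative reversion = IC50 of paclitaxel / IC50 of the combination. Interaction was scored by the combination index method (median effect, multiple drug effect equation).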

[7] = target: T1, ATP-dependent translocase ABCB1; test: Reversal of MDR1-mediated paclitaxel resistance in multidrug resistant human NCI-H460 cells assessed as Rho123 accumulation at 5 uM after 30 mins by FACScalibur flow cytometry relative to control; type: cell-based; details: nci-h460, 0.5 h; outline: as §2
[8] = target: T1, ATP-dependent translocase ABCB1; test: Reversal of MDR1-mediated paclitaxel resistance in human NCI-H460 cells assessed as ratio of compound IC50 to IC50 of paclitaxel at 1 uM after 72 hrs by SRB assay; type: cell-based; details: nci-h460, 72 h
Outline: as §3, with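 “Resistant NCI-H460/R cells received 1, 2.5 or 5 μM compound simultaneously with 0.0055 μM paclitaxel for 72 h. Growth” for “Growth”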

[9] = target: T1, ATP-dependent translocase ABCB1; test: Reversal of MDR1-mediated paclitaxel resistance in multidrug resistant human NCI-H460 cells assessed as combination index at 1 uM after 72 hrs by SRB assay; type: cell-based; details: nci-h460, 72 h
Outline: as §3, with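 “Resistant NCI-H460/R cells received 1, 2.5 or 5 μM compound simultaneously with 0.0055 μM paclitaxel for 72 h. Growth” for “Growth”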

[10] = target: T1, ATP-dependent translocase ABCB1; test: Reversal of MDR1-mediated paclitaxel resistance in multidrug resistant human NCI-H460 cells assessed as combination index at 2.5 uM after 72 hrs by SRB assay; type: cell-based; details: nci-h460, 72 h
Outline: as §3, with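 “Resistant NCI-H460/R cells received 1, 2.5 or 5 μM compound simultaneously with 0.0055 μM paclitaxel for 72 h. Growth” for “Growth”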

[11] = target: T1, ATP-dependent translocase ABCB1; test: Reversal of MDR1-mediated paclitaxel resistance in multidrug resistant human NCI-H460 cells assessed as combination index at 5 uM after 72 hrs by SRB assay; type: cell-based; details: nci-h460, 72 h
Outline: as §3, with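 “Resistant NCI-H460/R cells received 1, 2.5 or 5 μM compound simultaneously with 0.0055 μM paclitaxel for 72 h. Growth” for “Growth”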

[12] = target: T1, ATP-dependent translocase ABCB1; test: Reversal of MDR1-mediated doxorubicin resistance in human NCI-H460 cells assessed as ratio of compound IC50 to IC50 of paclitaxel at 5 uM after 72 hrs by SRB assay; type: cell-based; details: nci-h460, 72 h, in the assay text read “IC50 of doxorubicin” for “IC50 of paclitaxel”
Outline: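 NCI-H460/R cells received 5 μM compound simultaneously with 0.055 μM doxorubicin for 72 h, read by SRB. Relative reversion = IC50 of doxorubicin alone / IC50 of the combination. Values are the mean ± standard deviation of five independent experiments, with IC50 by linear regression.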

[13] = target: T1, ATP-dependent translocase ABCB1; test: Reversal of MDR1-mediated doxorubicin resistance in multidrug resistant human NCI-H460 cells assessed as combination index at 5 uM after 72 hrs by SRB assay; details: nci-h460, 72 h

Row | SMILES | IC30 [1] [µM] | IC50 [1] [µM] | IC30 [2] [µM] | IC50 [2] [µM] | IC30 [3] [µM] | IC50 [3] [µM] | IC30 [4] [µM] | IC50 [4] [µM] | Ratio [5] | Ratio IC50 [6] | Ratio [7] | Ratio IC50 [8] | fractional inhibitory concentration index (FICI) [9] | fractional inhibitory concentration index (FICI) [10] | fractional inhibitory concentration index (FICI) [11] | Ratio IC50 [12] | fractional inhibitory concentration index (FICI) [13]
1 | CC(=O)OC/C1=C/[C@H]2[C@@H](OC(C)=O)[C@](C)(OC(C)=O)C[C@]2(OC(C)=O)C(=O)[C@H](C)/C=C/C(C)(C)[C@H](OC(=O)c2cccnc2)[C@H](OC(C)=O)[C@@H]1OC(=O)C(C)C [EUPHODENDROPHANE F] | 4.8 | 14.8 | 51.9 | 90.8 | 38.8 | 75.3 | 27.3 | 65.5 |  |  |  |  |  |  |  |  | 
2 | CC1=C[C@@H]2[C@H](C1=O)[C@H](O)C(C)=C[C@H]1[C@@H]3C(C)(C)[C@]3(OC(=O)C(C)C)[C@H](OC(=O)c3ccccc3)[C@@H](C)[C@]21O [EUPHODENDRIANE A] | 7 | 14.3 | 15.7 | 26 | 13.3 | 27.4 | 33.2 | 60.1 |  |  |  |  |  |  |  |  | 
3 | C=C1[C@@H](OC(=O)C(C)C)[C@@H](OC(C)=O)[C@@H](OC(=O)c2cccnc2)C(C)(C)/C=C/[C@@H](C)C(=O)[C@@]2(O)C[C@H](C)[C@H](OC(=O)CC)[C@@H]2[C@H]1OC(C)=O [EUPHODENDROPHANE A] | 31 | 46.6 | 26.6 | 44.8 | 7.3 | 59.3 | 74.7 | 155 | 3.2 | 19 | 2.1 | 3 | < 0.5 | < 1 | < 0.5 | 19 | < 0.5
4 | COc1ccc(CCN(C)CCCC(C#N)(c2ccc(OC)c(OC)c2)C(C)C)cc1OC (stereo not drawn) |  |  |  |  |  |  |  |  |  |  |  |  | < 1 | < 0.5 | < 0.5 |  | < 0.5
5 | CC(=O)O[C@H]1C(=O)[C@@]2(C)[C@H]([C@H](OC(=O)c3ccccc3)[C@]3(O)C[C@H](OC(=O)[C@H](O)[C@@H](NC(=O)c4ccccc4)c4ccccc4)C(C)=C1C3(C)C)[C@]1(OC(C)=O)CO[C@@H]1C[C@@H]2O [PACLITAXEL] | 0.0036 | 0.0094 | 0.44 | 2.08 | 0.023 | 0.039 | 0.049 | 0.09 |  |  |  |  |  |  |  |  | 
6 | C=C1[C@@H](OC(=O)C(C)C)[C@@H](OC(=O)c2ccccc2)[C@@H](OC(C)=O)C(C)(C)/C=C/[C@@H](C)C(=O)[C@@]2(O)C[C@H](C)[C@H](OC(=O)CC)[C@@H]2[C@H]1OC(C)=O [EUPHODENDROPHANE E] | 8.3 | 21.9 | 15.2 | 49.8 | 13.7 | 37.9 | 14.1 | 73.1 |  |  |  |  |  |  |  |  | 
7 | C=C1[C@@H](OC(C)=O)[C@@H](OC(=O)c2ccccc2)[C@@H](OC(C)=O)C(C)(C)/C=C/[C@@H](C)C(=O)[C@@]2(O)C[C@H](C)[C@H](OC(=O)C(C)C)[C@@H]2[C@H]1OC(C)=O [EUPHODENDROPHANE D] | 11.7 | 21.3 | 14.6 | 30.1 | 14.2 | 42.7 | 10.4 | 52.6 |  |  |  |  |  |  |  |  | 
8 | C=C1[C@@H](OC(=O)C(C)C)[C@@H](OC(C)=O)[C@@H](OC(=O)c2cccnc2)C(C)(C)/C=C/[C@@H](C)C(=O)[C@@]2(O)C[C@H](C)[C@H](OC(=O)C(C)C)[C@@H]2[C@H]1OC(C)=O [EUPHODENDROPHANE B] | 6.1 | 16.2 | 3.9 | 17.2 | 4.8 | 22.1 | 6.8 | 108 | 3 | 25 | 1.9 | 11 | < 1 | < 1 | < 0.5 | 28 | < 0.5
